Results from ChEMBL document CHEMBL1124366, “Synthesis and biological properties of N63-carboxamides of teicoplanin antibiotics. Structure-activity relationships” (J Med Chem, 1989).
≈ marks a conversion by molar mass, not a printed value.

Legend:
Staphylococcus aureus = experiment: In vitro minimum inhibitory concentration against Staphylococcus aureus Tour; assay type: functional
Gram-negative bacteria = experiment: Minimum inhibitory concentration of compound against Gram negative bacteria
Streptococcus pyogenes [1] = experiment: Subcutaneously administration into mice infected with Streptococcus pyogenes C 203; assay type: functional; conditions: sc
In short: (§1)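 Mice (five per treatment group, five groups) infected intraperitoneally with about 10⁵ cells of Strep. pyogenes C 203, about 100× the LD50. ED50 (mg/kg) was calculated from the percentage of mice surviving at each dose on day 7.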

Streptococcus pneumoniae = experiment: In vitro minimum inhibitory concentration against Streptococcus pneumoniae UC41; assay type: functional
Streptococcus pyogenes [2] = experiment: In vitro minimum inhibitory concentration against Streptococcus pyogenes C 203; assay type: functional
Enterococcus faecalis = experiment: In vitro minimum inhibitory concentration against Streptococcus faecalis ATCC 7080; assay type: functional
[3] = system: Staphylococcus epidermidis; experiment: In vitro minimum inhibitory concentration against Staphylococcus epidermis ATCC 12228; assay type: functional
Pseudomonas aeruginosa = experiment: In vitro minimum inhibitory concentration against Pseudomonas aeruginosa ATCC 10145; assay type: functional
Proteus vulgaris = experiment: In vitro minimum inhibitory concentration against Proteus vulgaris X 19 ATCC 881; assay type: functional
Escherichia coli = experiment: In vitro minimum inhibitory concentration against Escherichia coli SKF 12140; assay type: functional
[4] = system: Ac2-L-Lys-D-Ala-D-Ala peptide; experiment: Association constant with Ac2-L-Lys-D-Ala-D-Ala
In short: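 UV difference spectroscopy at 24 ± 2 °C in 4-cm unthermostated cells. Antibiotic was at 30 μM in 10% MeOH in sodium phosphate buffer, pH 9, and titrated with Ac2-L-Lys-D-Ala-D-Ala. ΔA was monitored at 294 nm. Ka was taken from the slope of a Scatchard plot.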

[5] = system: Staphylococcus haemolyticus; experiment: In vitro minimum inhibitory concentration against Staphylococcus hemolyticus 602 cell line; assay type: functional; conditions: strain 602
Streptococcus pyogenes [6] = experiment: In vivo effective dose given perorally to mice infected with Streptococcus pyogenes C 203; assay type: functional; conditions: po; in short: as §1

Compound	MIC (Staphylococcus aureus) [µg/mL]	MIC (Gram-negative bacteria) [µg/mL]	MIC (Streptococcus pneumoniae) [µg/mL]	MIC (Streptococcus pyogenes [2]) [µg/mL]	MIC (Enterococcus faecalis) [µg/mL]	MIC [3] [µg/mL]	MIC (Pseudomonas aeruginosa) [µg/mL]	MIC (Proteus vulgaris) [µg/mL]	MIC (Escherichia coli) [µg/mL]	Ka [4] [M⁻¹]	ED50 (Streptococcus pyogenes [1]) [mg/kg]	MIC [5] [µg/mL]	ED50 (Streptococcus pyogenes [6]) [mg/kg]
CN(C)CCCNC(=O)[C@H]1NC(=O)[C@H]2NC(=O)[C@H](NC(=O)[C@@H]3NC(=O)[C@H]4NC(=O)[C@@H](Cc5ccc(c(Cl)c5)Oc5cc3cc(c5O)Oc3ccc(cc3Cl)[C@H]2O)NC(=O)[C@H](N)c2ccc(O)c(c2)Oc2cc(O)cc4c2)c2ccc(O)c(c2)-c2c(O)cc(O)cc21	0.06 (≈ 0.0468 µM)		0.12 (≈ 0.0935 µM)	0.06 (≈ 0.0468 µM)	0.12 (≈ 0.0935 µM)	0.016 (≈ 0.0125 µM)	32 (≈ 24.9 µM)	16 (≈ 12.5 µM)	8 (≈ 6.23 µM)	55000	0.31		
NCCCNC(=O)[C@H]1NC(=O)[C@H]2NC(=O)[C@H](NC(=O)[C@@H]3NC(=O)[C@H]4NC(=O)[C@@H](Cc5ccc(c(Cl)c5)Oc5cc3cc(c5O)Oc3ccc(cc3Cl)[C@H]2O)NC(=O)[C@H](N)c2ccc(O)c(c2)Oc2cc(O)cc4c2)c2ccc(O)c(c2)-c2c(O)cc(O)cc21	0.12 (≈ 0.0956 µM)		0.12 (≈ 0.0956 µM)	0.06 (≈ 0.0478 µM)	0.12 (≈ 0.0956 µM)	0.06 (≈ 0.0478 µM)	32 (≈ 25.5 µM)	32 (≈ 25.5 µM)	4 (≈ 3.19 µM)	26000	1.25	0.12 (≈ 0.0956 µM)	
CCOC(=O)CNC(=O)[C@H]1NC(=O)[C@H]2NC(=O)[C@H](NC(=O)[C@@H]3NC(=O)[C@H]4NC(=O)[C@@H](Cc5ccc(c(Cl)c5)Oc5cc3cc(c5O[C@@H]3O[C@@H](CO)[C@@H](O)[C@H](O)[C@@H]3NC(=O)CCCCCCC(C)C)Oc3ccc(cc3Cl)[C@H]2O[C@@H]2O[C@@H](CO)[C@@H](O)[C@H](O)[C@@H]2NC(C)=O)NC(=O)[C@H](N)c2ccc(O)c(c2)Oc2cc(O)cc4c2)c2ccc(O)c(c2)-c2c(O[C@H]3O[C@H](CO)[C@@H](O)[C@@H](O)[C@@H]3O)cc(O)cc21	0.25 (≈ 0.127 µM)		0.06 (≈ 0.0305 µM)	0.06 (≈ 0.0305 µM)	0.12 (≈ 0.0611 µM)	0.12 (≈ 0.0611 µM)				120000	0.1		> 300
N[C@H]1C(=O)N[C@@H]2Cc3ccc(c(Cl)c3)Oc3cc4cc(c3O)Oc3ccc(cc3Cl)[C@@H](O)[C@@H]3NC(=O)[C@H](NC(=O)[C@@H]4NC(=O)[C@@H](NC2=O)c2cc(O)cc(c2)Oc2cc1ccc2O)c1ccc(O)c(c1)-c1c(O)cc(O)cc1[C@@H](C(=O)O)NC3=O [TEICOPLANIN AGLYCON]	0.06 (≈ 0.05 µM)		0.12 (≈ 0.1 µM)	0.12 (≈ 0.1 µM)	0.12 (≈ 0.1 µM)	0.016 (≈ 0.0133 µM)	> 128	128 (≈ 107 µM)	64 (≈ 53.4 µM)	30000	0.95	0.25 (≈ 0.209 µM)	
CNCCCNC(=O)[C@H]1NC(=O)[C@H]2NC(=O)[C@H](NC(=O)[C@@H]3NC(=O)[C@H]4NC(=O)[C@@H](Cc5ccc(c(Cl)c5)Oc5cc3cc(c5O[C@@H]3O[C@@H](CO)[C@@H](O)[C@H](O)[C@@H]3NC(=O)CCCCCCC(C)C)Oc3ccc(cc3Cl)[C@H]2O[C@@H]2O[C@@H](CO)[C@@H](O)[C@H](O)[C@@H]2NC(C)=O)NC(=O)[C@H](N)c2ccc(O)c(c2)Oc2cc(O)cc4c2)c2ccc(O)c(c2)-c2c(O[C@H]3O[C@H](CO)[C@@H](O)[C@@H](O)[C@@H]3O)cc(O)cc21	0.12 (≈ 0.0615 µM)		0.12 (≈ 0.0615 µM)	0.06 (≈ 0.0308 µM)	0.12 (≈ 0.0615 µM)	0.06 (≈ 0.0308 µM)				66000	0.14	0.12 (≈ 0.0615 µM)	112
CN(C)CCCCCCCNC(=O)[C@H]1NC(=O)[C@H]2NC(=O)[C@H](NC(=O)[C@@H]3NC(=O)[C@H]4NC(=O)[C@@H](Cc5ccc(c(Cl)c5)Oc5cc3cc(c5O)Oc3ccc(cc3Cl)[C@H]2O)NC(=O)[C@H](N)c2ccc(O)c(c2)Oc2cc(O)cc4c2)c2ccc(O)c(c2)-c2c(O)cc(O)cc21	0.06 (≈ 0.0448 µM)		0.12 (≈ 0.0896 µM)	0.06 (≈ 0.0448 µM)	0.12 (≈ 0.0896 µM)	0.06 (≈ 0.0448 µM)	128 (≈ 95.6 µM)	128 (≈ 95.6 µM)	16 (≈ 11.9 µM)	50000	0.95	0.12 (≈ 0.0896 µM)	
N[C@H]1C(=O)N[C@@H]2Cc3ccc(c(Cl)c3)Oc3cc4cc(c3O)Oc3ccc(cc3Cl)[C@@H](O)[C@@H]3NC(=O)[C@H](NC(=O)[C@@H]4NC(=O)[C@@H](NC2=O)c2cc(O)cc(c2)Oc2cc1ccc2O)c1ccc(O)c(c1)-c1c(O)cc(O)cc1[C@@H](C(=O)NC(CCC(=O)O)C(=O)O)NC3=O (stereo not given in full)	0.12 (≈ 0.0904 µM)		0.12 (≈ 0.0904 µM)	0.12 (≈ 0.0904 µM)	0.5 (≈ 0.376 µM)	0.12 (≈ 0.0904 µM)	> 128	> 128	> 128	82000	5		

The next lines start with results.

MIC (Staphylococcus aureus) [µg/mL]	MIC (Gram-negative bacteria) [µg/mL]	MIC (Streptococcus pneumoniae) [µg/mL]	MIC (Streptococcus pyogenes [2]) [µg/mL]	MIC (Enterococcus faecalis) [µg/mL]	MIC [3] [µg/mL]	MIC (Pseudomonas aeruginosa) [µg/mL]	MIC (Proteus vulgaris) [µg/mL]	MIC (Escherichia coli) [µg/mL]	Ka [4] [M⁻¹]	Compound	ED50 (Streptococcus pyogenes [1]) [mg/kg]	MIC [5] [µg/mL]	ED50 (Streptococcus pyogenes [6]) [mg/kg]
0.25 (≈ 0.149 µM)	> 128	0.5 (≈ 0.298 µM)	0.12 (≈ 0.0716 µM)	0.5 (≈ 0.298 µM)	0.06 (≈ 0.0358 µM)					CCN(CC)CCCNC(=O)[C@H]1NC(=O)[C@H]2NC(=O)[C@H](NC(=O)[C@@H]3NC(=O)[C@H]4NC(=O)[C@@H](Cc5ccc(c(Cl)c5)Oc5cc3cc(c5O)Oc3ccc(cc3Cl)[C@H]2O[C@@H]2O[C@@H](CO)[C@@H](O)[C@H](O)[C@@H]2NC(C)=O)NC(=O)[C@H](N)c2ccc(O)c(c2)Oc2cc(O)cc4c2)c2ccc(O)c(c2)-c2c(O[C@H]3O[C@H](CO)[C@@H](O)[C@@H](O)[C@@H]3O)cc(O)cc21	0.3		
0.5 (≈ 0.303 µM)	> 128	0.5 (≈ 0.303 µM)	0.12 (≈ 0.0728 µM)	1 (≈ 0.607 µM)	0.12 (≈ 0.0728 µM)					CC(=O)N[C@@H]1[C@H](O[C@@H]2c3ccc(c(Cl)c3)Oc3cc4cc(c3O)Oc3ccc(cc3Cl)C[C@H]3NC(=O)[C@H](N)c5ccc(O)c(c5)Oc5cc(O)cc(c5)[C@H](NC3=O)C(=O)N[C@H]4C(=O)N[C@H]3C(=O)N[C@@H]2C(=O)N[C@H](C(=O)NCCCN(C)C)c2cc(O)cc(O[C@H]4O[C@H](CO)[C@@H](O)[C@@H](O)[C@@H]4O)c2-c2cc3ccc2O)O[C@@H](CO)[C@@H](O)[C@@H]1O	0.81		
0.25 (≈ 0.151 µM)	> 128	0.5 (≈ 0.301 µM)	0.12 (≈ 0.0723 µM)	0.5 (≈ 0.301 µM)	0.25 (≈ 0.151 µM)					CC(=O)N[C@@H]1[C@H](O[C@@H]2c3ccc(c(Cl)c3)Oc3cc4cc(c3O)Oc3ccc(cc3Cl)C[C@H]3NC(=O)[C@H](N)c5ccc(O)c(c5)Oc5cc(O)cc(c5)[C@H](NC3=O)C(=O)N[C@H]4C(=O)N[C@H]3C(=O)N[C@@H]2C(=O)N[C@H](C(=O)NCCN2CCCC2)c2cc(O)cc(O[C@H]4O[C@H](CO)[C@@H](O)[C@@H](O)[C@@H]4O)c2-c2cc3ccc2O)O[C@@H](CO)[C@@H](O)[C@@H]1O	0.41		
0.25 (≈ 0.149 µM)	> 128	0.5 (≈ 0.298 µM)	0.12 (≈ 0.0716 µM)	1 (≈ 0.596 µM)	0.06 (≈ 0.0358 µM)					CC(=O)N[C@@H]1[C@H](O[C@@H]2c3ccc(c(Cl)c3)Oc3cc4cc(c3O)Oc3ccc(cc3Cl)C[C@H]3NC(=O)[C@H](N)c5ccc(O)c(c5)Oc5cc(O)cc(c5)[C@H](NC3=O)C(=O)N[C@H]4C(=O)N[C@H]3C(=O)N[C@@H]2C(=O)N[C@H](C(=O)NCCN2CCOCC2)c2cc(O)cc(O[C@H]4O[C@H](CO)[C@@H](O)[C@@H](O)[C@@H]4O)c2-c2cc3ccc2O)O[C@@H](CO)[C@@H](O)[C@@H]1O	1.6		
1 (≈ 0.577 µM)	> 128	0.5 (≈ 0.289 µM)	0.12 (≈ 0.0693 µM)	0.5 (≈ 0.289 µM)	0.06 (≈ 0.0346 µM)					CCCCN(CCCC)CCCNC(=O)[C@H]1NC(=O)[C@H]2NC(=O)[C@H](NC(=O)[C@@H]3NC(=O)[C@H]4NC(=O)[C@@H](Cc5ccc(c(Cl)c5)Oc5cc3cc(c5O)Oc3ccc(cc3Cl)[C@H]2O[C@@H]2O[C@@H](CO)[C@@H](O)[C@H](O)[C@@H]2NC(C)=O)NC(=O)[C@H](N)c2ccc(O)c(c2)Oc2cc(O)cc4c2)c2ccc(O)c(c2)-c2c(O[C@H]3O[C@H](CO)[C@@H](O)[C@@H](O)[C@@H]3O)cc(O)cc21	0.18		
